CAL PDZ FP-1: inhibitors of human CAL PDZ peptide binding | purified CAL PDZ, TMR-peptide fluorescence polarization, 1 h | inhibition, % at 20 µM | hit rate 0.02% among 330,000 | AID 504414;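 active = highest replicate inhibition of at least 40%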
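Control set: unlabelled peptide and DMSO controls / Material: purified CerCALP PDZ construct / Timing: 1 h incubation at room temperature before polarization reading / Doses: 20 µM, one dose / Detection: fluorescence polarization (mP)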
CDK5 inh: inhibitors of human CDK5/p35 kinase; Q00535+Q15078; Recombinant CDK5/p35, ADP-Glo luminescence, 60 min; inhibition, % at 10 µM; hit rate 0.01% among 330,000;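 active = highest replicate inhibition of at least 50% and at least 75% of replicates reaching 50%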
Target sequence (Q00535 whole entry, looked up): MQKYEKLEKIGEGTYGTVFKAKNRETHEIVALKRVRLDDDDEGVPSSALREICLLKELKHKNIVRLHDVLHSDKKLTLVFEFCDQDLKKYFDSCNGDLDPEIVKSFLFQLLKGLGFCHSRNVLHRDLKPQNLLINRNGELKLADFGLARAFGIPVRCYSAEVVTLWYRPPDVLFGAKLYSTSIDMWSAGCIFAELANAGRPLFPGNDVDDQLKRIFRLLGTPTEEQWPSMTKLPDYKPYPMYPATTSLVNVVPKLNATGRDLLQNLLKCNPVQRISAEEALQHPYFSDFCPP
Target sequence (Q15078 whole entry, looked up): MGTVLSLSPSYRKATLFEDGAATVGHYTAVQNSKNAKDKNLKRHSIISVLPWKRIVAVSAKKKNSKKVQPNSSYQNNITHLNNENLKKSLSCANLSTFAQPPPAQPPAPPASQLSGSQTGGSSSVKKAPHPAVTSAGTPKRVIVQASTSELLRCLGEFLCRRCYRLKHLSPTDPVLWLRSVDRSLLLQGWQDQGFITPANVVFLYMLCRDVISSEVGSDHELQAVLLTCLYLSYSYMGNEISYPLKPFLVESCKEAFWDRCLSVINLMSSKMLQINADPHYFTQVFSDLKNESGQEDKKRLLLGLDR
CAL PDZ FP-2: CAL PDZ (human) peptide binding inhibition; Q9HD26; purified CAL PDZ, TMR-peptide fluorescence polarization, 1 h; inhibition, % at 24.9 µM; hit rate 0.92% among 300,000; AID 602252;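 active = mean inhibition of at least 30% with at least half of replicates also reaching 30%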
PvdQ acylase: P. aeruginosa PvdQ acylase inhibition | purified PvdQ acylase, fluorescence plate reader | hit rate 0.063% among 340,000 | inhibition, % at 10 µM; in the data active = inhibition above about 30%, passing the limit was not always enough
DYRK1A inh: Dyrk1A (rat) kinase inhibition | ADP-Glo luminescence, NFATc1 peptide | inhibition, % at 12.5 µM | hit rate 0.43% among 310,000 | AID 504441; in the data active = inhibition above about 50%
Tb MetRS inh: Trypanosoma brucei MetRS inhibition; purified T. brucei MetRS, ATP depletion, Kinase-Glo luminescence; inhibition, % at 11.9 µM; hit rate 0.4% among 360,000;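 active = inhibition above a per-plate cutoff of the control wells' mean inhibition plus 3 SD, cut at about 5.5% in these data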
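Material: parasite MetRS enzyme / Replication: singlicate, one well per compound / Signal: luminescence of leftover ATP / Schedule: 2 h aminoacylation at 25 °C after 15 min preincubation / Medium: HEPES-MgCl2-KCl buffer plus DTT, spermine, BSA, pyrophosphatase / Doses: 11.9 µM single point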
Of the large screens only hits and unclear results are named; the others gave an inactive call. A selection: hits, their analogues and other compounds. The true share with any hit is near 1.4%.

Cn1c(N)c(C(=O)COC(=O)c2ncc(Cl)c(Cl)c2Cl)c(=O)n(C)c1=O	CAL PDZ FP-2 55
CCCCN(C=O)c1c(CC)nc2c(OCc3ccc(C(F)(F)F)cc3)cccn12	none (no result: CAL PDZ FP-1, CDK5 inh, CAL PDZ FP-2, PvdQ acylase, DYRK1A inh)
O=C(COC(=O)Cn1cnc2ccccc21)Nc1cc2c(cc1Cl)C(=O)c1ccccc1C2=O	CAL PDZ FP-2 79.8
CCOc1ccc(N2C(=O)CC(SCc3nc4ccccc4[nH]3)C2=O)cc1 (stereo unspecified)	none
O=[N+]([O-])c1ccc(-c2cccnc2)cc1	PvdQ acylase 49 (no result: DYRK1A inh)
COCCOC(=O)N1CCCCC1c1cc(C(=O)Nc2cccc3c2CCCC3)no1 (stereo unspecified)	none (no result: CAL PDZ FP-1, CDK5 inh, CAL PDZ FP-2, PvdQ acylase, DYRK1A inh)
COc1cccc(CN(c2ccc3c(c2)CCC3)S(=O)(=O)c2ccc(-n3cnnn3)c(OC)c2)c1	CAL PDZ FP-2 42 (no result: CDK5 inh)
Cn1c(Cc2cccs2)n[nH]c1=S	CAL PDZ FP-2 37.8
COc1cc(C2C(C#N)=C(N)Oc3cc(C)oc(=O)c32)cc2c1OCO2 (stereo unspecified)	none
Cc1cccc(C(C#N)c2ccc(Cl)nn2)c1 (stereo unspecified)	PvdQ acylase 89
O=[N+]([O-])c1ccc(N2CCSCC2)cc1	PvdQ acylase 54
CCN(CCC(=O)Nc1ccc(Br)c(C)c1)Cc1ccccc1	none
COc1cccc(C2=NNC(=NCc3ccccc3)SC2)c1	none (no result: DYRK1A inh)
CCCc1cc(=O)oc2c(CN3CCN(C)CC3)c(O)c(Cl)cc12	CAL PDZ FP-2 31
CO[C@@H]1CN(C)C(=O)c2ccc(NC(=O)c3ccccc3F)cc2OC[C@@H](C)N(CC2CCOCC2)C[C@@H]1C	none (no result: CAL PDZ FP-1, CDK5 inh, CAL PDZ FP-2, PvdQ acylase, DYRK1A inh)
Cc1ccc(OCCCCn2ccnc2C)c(C)c1	CAL PDZ FP-2 79
CCCCC(=O)N(C)c1c(CC)nc2c(OCC(=O)N(C)C)cccn12	none (no result: CAL PDZ FP-1, CDK5 inh, CAL PDZ FP-2, PvdQ acylase, DYRK1A inh)
CC(=O)NC(=S)Nc1ccc(N2CCOCC2)c(S(=O)(=O)Nc2cc(Cl)ccc2Cl)c1	CAL PDZ FP-2 64
CS(=O)(=O)/C(C#N)=C/c1cccn1S(=O)(=O)c1cccc2ccccc12	none (no result: CAL PDZ FP-1, CDK5 inh, CAL PDZ FP-2, PvdQ acylase, DYRK1A inh)
CN(C)C(=O)c1cccc(COc2ccc(N3C(N)=NC(N)=NC3(C)C)cc2Cl)c1	none (no result: CAL PDZ FP-1, CDK5 inh, CAL PDZ FP-2, PvdQ acylase, DYRK1A inh)
CCOc1ccc(-c2cn3ccccc3n2)cc1	PvdQ acylase 50
CCN(CC)c1ccc(NC(=O)C2CC(=O)N(Cc3ccccc3)C2)cc1 (stereo unspecified)	CAL PDZ FP-2 101 (no result: DYRK1A inh)
O=C1c2ccccc2C(c2nnnn2-c2ccc3c(c2)OCCO3)N1C1CC1 (stereo unspecified)	none (no result: CAL PDZ FP-1, CDK5 inh, CAL PDZ FP-2, PvdQ acylase, DYRK1A inh)
COc1ccc(Cl)cc1S(=O)(=O)NC(C)c1cnn(-c2ccccn2)c1C (stereo unspecified)	none (no result: CAL PDZ FP-1, CDK5 inh, CAL PDZ FP-2, PvdQ acylase, DYRK1A inh)
O=C(CN1CCC(n2nnc3cc(C(F)(F)F)ccc32)CC1)Nc1ccc2c(c1)OCCO2	CAL PDZ FP-2 49
Cc1cc([N+](=O)[O-])nn1CC(=O)NCc1ccc(Cl)cc1	none
CN(C)c1ccc(-c2ccnc3c2CC(C)(C(=O)NCc2ccc(F)c(F)c2)O3)cc1 (stereo unspecified)	none (no result: CAL PDZ FP-1, CDK5 inh, CAL PDZ FP-2, PvdQ acylase, DYRK1A inh)
COc1cc(OC)c(C(=O)Nc2cccc3ccccc23)cc1OC	CAL PDZ FP-2 33
COc1ccc(S(=O)(=O)NCCC(=O)OCC(=O)c2ccc[nH]2)cc1[N+](=O)[O-]	CAL PDZ FP-2 46 (no result: DYRK1A inh)
CC(NS(=O)(=O)c1ccc(Cl)c(Cl)c1)C(=O)OCC(=O)Nc1ccc2c(c1)OCO2 (stereo unspecified)	CAL PDZ FP-1 70
Cc1ccc(-c2nn(CC(=O)NCc3cc(-c4nn(C)c(=O)c5ccccc45)ccc3C)c(=O)c3ccccc23)cc1	CAL PDZ FP-2 40 (no result: CAL PDZ FP-1)
COc1cccc(NC(=O)C/C(C)=N/NC(=O)c2ccccc2Cl)c1	none (no result: DYRK1A inh)
CCOC(=O)C1(CCOc2ccccc2)CCN(Cc2ccc(COC)o2)CC1	none
COc1ccc(NC(=O)C#Cc2ccccc2)cc1	CAL PDZ FP-2 63
CCOc1ccc(NC(=O)CN2CCN(CC(=O)Nc3ccccc3OC)CC2)cc1	CAL PDZ FP-2 123 (no result: CAL PDZ FP-1)
Cc1c(NS(=O)(=O)c2ccc(S(=O)(=O)c3ccccc3)s2)c(=O)n(-c2ccccc2)n1C	CAL PDZ FP-2 50
O=C(OCC(=O)N1CCC(Cc2ccccc2)CC1)c1ccccc1	CAL PDZ FP-2 31 (no result: DYRK1A inh)
Cc1nc(N2CCN(S(=O)(=O)c3cccs3)CC2)c2c(-c3ccccc3)c(C)sc2n1	none (no result: CAL PDZ FP-1, CDK5 inh, CAL PDZ FP-2, PvdQ acylase, DYRK1A inh)
CCOC(=O)C1CCN(c2nc(-c3ccc(C)cc3)nc3ccccc23)CC1	CAL PDZ FP-2 85 (no result: DYRK1A inh)
CCOC(=O)[C@]12CCCC=C1N(CCc1ccc(OC)c(OC)c1)C(=O)[C@H](CC(=O)N1CCCC1)C2	none (no result: CAL PDZ FP-1, CDK5 inh, CAL PDZ FP-2, PvdQ acylase, DYRK1A inh)
O=C(NCC1CCOCC1)c1ccc(-c2ccc(F)c(F)c2)c2ccoc12	none (no result: CAL PDZ FP-1, CDK5 inh, CAL PDZ FP-2, PvdQ acylase, DYRK1A inh)
Cc1ccc(NC(=O)CN2C(=O)S/C(=C\c3ccccn3)C2=O)cc1	CAL PDZ FP-2 85
OCCC1CN(Cc2cnc(N3CCCC3)s2)CCN1C1CCCC1 (stereo unspecified)	none
CC(C)(C)C(=O)c1c(N)[nH]c(C(=O)c2ccccc2)c1-c1c(F)cccc1F	none (no result: CAL PDZ FP-1, CDK5 inh, CAL PDZ FP-2, PvdQ acylase, DYRK1A inh)
CC1CN(C(=S)Nc2ccccc2)N(c2ccccc2)C1 (stereo unspecified)	CAL PDZ FP-2 67
O=C(COc1ccc(Cl)cc1)c1ccc(O)cc1O	CAL PDZ FP-2 55
O=C(Nc1ccc2c(c1)OCCO2)C(c1ccncc1)n1c(=O)c(-c2cc3ccccc3[nH]2)nc2ccccc21 (stereo unspecified)	none (no result: CAL PDZ FP-1, CDK5 inh, CAL PDZ FP-2, PvdQ acylase, DYRK1A inh)
CCCCCCN1C[C@H](n2cc(-c3ccc(F)cc3)nn2)[C@@H](O)C[C@@H]1c1ccc(Cl)cc1	none (no result: CAL PDZ FP-1, CDK5 inh, CAL PDZ FP-2, PvdQ acylase, DYRK1A inh)
Cc1nn2c(-c3ccc(F)cc3)ccnc2c1Cl	CAL PDZ FP-2 61
Cc1c(/C=N/Nc2nc3ccccc3[nH]2)c2ccccc2n1C	none
CCc1ccc(/C=C(\Cl)c2nc3cc(Cl)ccc3c(=O)[nH]2)cc1	CAL PDZ FP-2 53
COCCNC(=S)N(CCO)Cc1cc2cc3c(cc2[nH]c1=O)OCO3	CAL PDZ FP-2 82.0 (no result: CAL PDZ FP-1)
O=C(Nc1ccccn1)Nc1ccccc1Cl	CAL PDZ FP-2 31
O=C(O)CSCC(=O)N(Cc1ccccc1)c1nc(-c2ccccc2)c(-c2ccccc2)s1	CAL PDZ FP-2 44
Cn1nc(C(C)(C)C)cc1C(=O)N1CCCCC1c1cc(C(=O)Nc2ccccc2Cl)no1 (stereo unspecified)	none (no result: CAL PDZ FP-1, CDK5 inh, CAL PDZ FP-2, PvdQ acylase, DYRK1A inh)
COc1ccc(OC)c(CN2C(=O)CSCC2(C)C(=O)Nc2c(C)cccc2C)c1 (stereo unspecified)	none (no result: CAL PDZ FP-1, CDK5 inh, CAL PDZ FP-2, PvdQ acylase, DYRK1A inh)
Cc1cc(Cl)ccc1OCC(=O)Nc1ccc(CN2CCOCC2)cc1	none
COc1cc(OC)cc(C(=O)NNC(=S)NC2CC2)c1	CAL PDZ FP-2 57
CSc1nc(-c2ccc(C)cc2)[nH]c1S(=O)(=O)c1ccccc1	CAL PDZ FP-2 35 (no result: CAL PDZ FP-1, DYRK1A inh)
Cc1ccnn1CC(=O)N/N=C/c1ccc([N+](=O)[O-])s1	CAL PDZ FP-2 87

Assay outcomes: PubChem, several laboratories
